# Source: PubChem
# This is one part of a sample in which hits are shown more often than they occur.
# Diaph inh CS: inhibits diaphorase or chemically oxidizes, flagging diaphorase assay artifacts; diaphorase resazurin-to-resorufin fluorescence, NADH, 16 min; bacterial (C. kluyveri) enzyme, not human; inhibition, % at 20 µM; 0.69% of 190,000 active; AID 1217;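 active = primary screen inhibition at 20 µM above a set limit, cut at about 50% in these data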
#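 Assay system: diaphorase enzyme from Clostridium kluyveri. Quantity: enzyme working solution with 0.14 U/mL diaphorase. Schedule: reaction incubation of 16 min at room temperature. Technique: resorufin fluorescence, excitation 544 nm, emission 590 nm. Controls: No-NADH positive control and DMSO neutral control.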
# L major viab: reduces viability of Leishmania major promastigotes; inhibition, % at 10 µM; resazurin fluorescence viability; 9% of 200,000 active;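 note: promastigotes grown with compound for 44 hours at 28 °C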
# G6PDH counter: inhibits Leuconostoc G6PDH, flagging false hits in G6PDH-based assays; inhibition, % at 5 µM; 0.12% of 200,000 active; Purified L. mesenteroides G6PDH, diaphorase/resazurin coupled fluorescence, 45 min; AID 1020
# Redox H2O2 prof: compounds producing H2O2 with reducing agent – biochemical, NIH compound library profiling, artefact control for MLSCN library redox annotation, primary screen; 0.03% of 200,000 active; DTT-dependent redox cycling H2O2, phenol red/HRP absorbance; 100% = 100 µM peroxide control, 0% = buffer; activation, % at 10 µM; AID 878;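 active = activation of at least 50% relative to the plate's high and low controls in the primary single-dose screen; inactive = activation below 50%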;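 note: compound incubated with DTT at 0.8 mM final as the reducing agent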
# Diaph act CS: counter-screen for diaphorase-based assays: diaphorase activators and chemical reducers | 0.005% of 190,000 active | Diaphorase/resazurin coupled assay, resorufin fluorescence, 16 min; stronger effect = higher value; 1 = vehicle wells, 0 = NADH-free wells | activation factor at 20 µM;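 active = diaphorase activity raised at least twofold by the compound at 20 µM; inactive = activation factor below 2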
#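 Material: Clostridium kluyveri diaphorase, purified enzyme; Quantity: enzyme 0.07 U/mL final; Medium: HEPES pH 7.4 buffer with MgCl2 and Tween 20; Dosing: single compound dose of 20 µM, 1% DMSO final; Schedule: 16 min reaction at room temperature; Measured by: red resorufin fluorescence at 544/590 nm excitation/emission.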
# PfG6PD inh: PfG6PD (Plasmodium falciparum) enzyme inhibition. PfGluPho enzyme, NADPH resazurin-diaphorase fluorescence. inhibition, % at 20 µM. 0.78% of 350,000 active;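 active = inhibition reaching at least a set limit at 20 µM in the primary screen, cut at about 59% in these data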
# Numbers stand for hits; i = inactive; nt = no result shown. Cut-off read from the data, not from the text of the source, unless noted: active = inhibition above about 50%; inactive = the rest.
SMILES,Diaph inh CS,L major viab,G6PDH counter,Redox H2O2 prof,Diaph act CS,PfG6PD inh
CCOc1ccccc1OCCOCCN1CCN(Cc2ccccc2)CC1,i,i,i,i,i,i
CCOC(=O)c1sc(-c2ccccc2)cc1NC(=O)Nc1ccc([N+](=O)[O-])cc1,i,85,i,i,i,i
O=C(Nc1ccc(F)cc1)Nc1ccc(N2CCCC2)c(S(=O)(=O)Nc2ccccc2Cl)c1,i,98,i,i,i,i
Cc1ccccc1OCC(O)CN1CCN(CCN2C(=O)c3cccc4cccc(c34)C2=O)CC1 (stereo not given),i,100,i,i,i,i
O=C(Nc1ccc(Cl)cc1)N1CCCC1,i,96.0,i,i,i,i
NC(=O)C1CCCN1S(=O)(=O)c1ccc2ccccc2c1 (stereo not given),nt,nt,nt,nt,nt,i
CC(C)(C)NC(=O)c1ccc(COc2ccccc2Br)o1,i,78,i,i,i,i
CN1C2C=C3C(C#N)=C(N)C(C#N)(C#N)[C@@H](c4ccc(Cl)cc4)[C@@H]3C1CC2 (stereo not given in full),i,i,i,i,i,i
Clc1ccc(-c2cn(-c3ccccc3)c3[n+]2CCS3)cc1,i,69.8,i,i,i,i
CN(C(=O)CSc1nnc(-c2ccccc2F)n1N)C1CCCCC1,nt,nt,nt,nt,nt,i
CCN1CCN(C(=S)Nc2ccc3nc(N4CCN(CC)CC4)cc(C)c3c2)CC1,i,i,i,i,i,i
CC(=O)N(CCS(=O)(=O)c1ccc(Cl)cc1)Cc1cccs1,nt,nt,nt,nt,nt,i
Cc1ccc(-c2[nH]nc3c2C(c2ccsc2)C(C#N)=C(N)O3)cc1 (stereo not given),i,i,i,i,i,i
CCCOc1ccc(OCCNC2CCCC2)cc1,i,94,i,i,i,i
COC(=O)c1ccc(NC(=O)CNCc2ccncc2)cc1,i,56.1,i,i,i,i
Cc1cccc(-n2c(C)cc(/C=C3\C(=N)N4N=C(CC(C)C)SC4=NC3=O)c2C)c1,i,58.6,i,i,i,i
Cc1ccccc1OCC(O)Cn1c(=N)n(Cc2ccccc2)c2ccccc21 (stereo not given),nt,nt,nt,nt,nt,i
CC(=O)c1ccc(NC(=O)CSc2nc(C3CC3)nc3ccccc23)cc1,nt,nt,nt,nt,nt,i
Cc1cc(C(=O)COc2cccnc2[N+](=O)[O-])c(C)n1Cc1cccs1,59.5,i,i,i,i,i
Cc1ccc(C(C)C)c(OCCNC(=S)Nc2cccc3ccccc23)c1,i,i,i,i,i,i
O=C(CCCc1ccccc1)N1CCN(c2ccc([N+](=O)[O-])cc2)CC1,i,58,i,i,i,i
COc1ccccc1-c1c(C)nn2c(N3CCOCC3)cc(C)nc12,nt,nt,nt,nt,nt,i
CCOC(=O)c1c(NC(=O)c2ccc(S(=O)(=O)N3CCOCC3)cc2)sc2c1CC(C)(C)NC2(C)C,nt,nt,nt,nt,nt,i
CCCCc1ccc(NC(=S)Nc2ccc(Nc3ccc(OC)cc3)cc2)cc1,i,60,i,i,i,i
CC1=C(C)/C(=N\OS(=O)(=O)c2ccc(C)cc2)C=CC1=O,101,100,i,i,i,108
SMILES,Diaph inh CS,L major viab,G6PDH counter,Redox H2O2 prof,Diaph act CS,PfG6PD inh
Cc1ccccc1Nc1nc(N)nc(COC(=O)c2cccc(S(=O)(=O)NCc3ccccc3)c2)n1,i,i,i,i,i,i
CN1CCN(Cc2c(O)ccc3c(-c4ccccc4)cc(=O)oc23)CC1,i,80.5,i,i,i,i
CC(C)Oc1ccc(C(=O)OCC(=O)N2CCCc3ccccc32)cc1,nt,nt,nt,nt,nt,i
O=C(NC(=S)/C(=C1\CCCCCN1)[N+](=O)[O-])c1ccccc1,nt,nt,nt,nt,nt,i
COc1ccccc1N(CC(=O)NC(C)C)S(=O)(=O)c1cccs1,i,i,i,i,i,i
COc1cc(C)c(Cl)cc1S(=O)(=O)NC1CC(C)(C)NC(C)(C)C1,i,i,i,i,i,nt
Cc1ccc(C(=O)c2coc3cc([N+](=O)[O-])c(O)c([N+](=O)[O-])c23)cc1,i,i,i,i,i,i
COC(=O)c1ccc(NC(=S)NC2CC3CCC2C3)cc1 (stereo not given),i,73.1,i,i,i,i
C[C@H]1CN(CCc2ccccc2)C(=O)[C@@H]1CC(=O)Nc1ccccc1,nt,nt,nt,nt,nt,i
COc1ccc(O)c(C(=O)CC(=O)c2ccccc2)c1,i,i,i,i,i,nt
Cc1cc(C2=NNC(=NC3CC3)SC2)c(C)n1-c1c(C)n(C)n(-c2ccccc2)c1=O,i,i,i,i,i,i
Cc1ccc(CC2CC(=O)N(CCc3ccc4c(c3)OCO4)C2=O)cc1 (stereo not given),i,60,i,i,i,i
CCOC(=O)c1c(S(=O)(=O)NCc2ccco2)c(C)n(C)c1C,nt,nt,nt,nt,nt,i
Cc1ccc(-c2csc(NC(=O)CSc3nc4ccccc4o3)n2)cc1,i,81.4,i,i,i,i
Cc1ccc(C(=O)N/C(=C\c2ccc(-c3ccc(Cl)cc3)o2)C(=O)NCCCN(C)C)cc1,i,100.7,i,i,i,i
CCOC(=O)N1CCN(S(=O)(=O)c2ccc3c4c(cccc24)C(=O)N3)CC1,nt,nt,nt,nt,nt,i
Cc1oc(-c2ccc(Cl)cc2)nc1CN1CCC(C(=O)NCCCN2CCOCC2)CC1,i,101,i,i,i,i
CCCN(CC(=O)Nc1cc(Cl)cc(Cl)c1)CC(=O)Nc1ccc(F)c(F)c1F,i,63.1,i,i,i,i
CCOc1ccc(-n2c(SCc3ccc(C(=O)OC)o3)nc3c(c2=O)SCC3)cc1,i,83.1,i,i,i,i
Cc1cc(C(=O)N/N=C/c2cccnc2)cs1,i,i,i,i,i,i
O=[N+]([O-])/C=C/c1cn(Cc2ccc(F)cc2)c2ccccc12,i,99,i,i,i,i
CCC(=O)Nc1nc(-c2cc([N+](=O)[O-])cs2)cs1,i,90,i,i,i,i
N#CC1=C(N)N(c2ccccc2)C2=C(C(=O)CCC2)C1c1cccs1 (stereo not given),i,73,i,i,i,i
COc1ccc(C2CCCN2CC(O)COc2ccccc2C(C)C)cc1 (stereo not given),nt,nt,nt,nt,nt,i
COc1ccc(/C=C/C(=O)OCC(=O)Nc2cccc(S(=O)(=O)NC3=NCCCCC3)c2)cc1,nt,nt,nt,nt,nt,i
CNC(=O)[C@@H]1CCC(=O)N1,nt,nt,nt,nt,nt,i
Cc1ccc(Oc2ccc(OCC(=O)NC(CC(C)C)C(=O)O)cc2)cc1 (stereo not given),i,i,i,i,i,i
